According to ChEMBL document CHEMBL1124457, “In vitro antiproliferative activity of 4-substituted 2-(2-hydroxyphenyl)thiazolines on murine leukemia cells” (J Med Chem, 1989):
Values after ≈ are worked out from the molar mass of the structure shown.

What was measured:
P388 [1] = experiment: Antiproliferative activity of compound expressed as concentration that inhibits 50% of growth of P388 leukemic cell suspension from 24 to 48 hr after compound addition; type: functional, cell-based; conditions: Mus musculus
Outline: (§1)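 Cells grown in RPMI 1640 with L-glutamine, 10% defined equine serum, 2% Mopes-Hepes buffer (pH 7.40), penicillin and streptomycin. Tested in log phase (0.5 × 10^5–2 × 10^6 cells/mL), in duplicate. Compound given as 10-µL DMSO stock (one ester in ethanol), with solvent-spiked controls.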

L1210 [2] = experiment: Antiproliferative activity of compound expressed as concentration that inhibits 50% of growth of L1210 leukemic cell suspension from 24 to 48 h after compound addition; type: functional, cell-based; conditions: Mus musculus; outline: as §1
L1210 [3] = experiment: Percent viability against L1210 leukemic cells at 100 uM; type: functional, Mus musculus
L1210 [4] = experiment: Percent viability against L1210 leukemic cells 48 hr after compound addition at 100 uM; type: functional, Mus musculus
Outline: (§2)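 Leukemia cells in RPMI 1640 with 10% defined equine serum and Mopes-Hepes buffer (pH 7.40). Compound added from DMSO stock. Viable cells scored by trypan blue exclusion 48 h after compound addition.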

[5] = Solubility in phosphate-buffered saline (PBS) at pH 7.1; type: physicochemical
L1210 [6] = experiment: Percent viability against L1210 leukemic cells at 0 uM; type: functional, Mus musculus
P388 [7] = experiment: Percent viability against P388 leukemic cells 48 hr after compound addition at 100 uM; type: functional, Mus musculus; outline: as §2
[8] = Partition ratio in 1-octanol / phosphate-buffered saline system; type: physicochemical; conditions: buffer
Outline: (§3)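 Compound film was left by evaporating an alcohol solution under nitrogen. 5 mL each of 1-octanol and PBS (pH 7.1) were added, sealed under nitrogen and agitated 3 h at 27 °C. Each layer was measured by absorbance at 247 nm against Beer's plots (1.25–10 or 3.25–50 μM).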

L1210 [9] = experiment: Percent viability against L1210 leukemic cells at 50 uM; type: functional, Mus musculus
L1210 [10] = experiment: Percent viability against L1210 leukemic cells at 200 uM; type: functional, Mus musculus
[11] = Partition ratio in 1-octanol / phosphate-buffered saline system.; type: physicochemical; conditions: buffer; outline: as §3
L1210 [12] = experiment: Percent of control growth in L1210 cells by addition of 5 uM of iron-free compound; type: functional, Mus musculus
Outline: (§4)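 In L1210 iron-reversal runs, FeCl3 aqueous stock was premixed 1:1 molar with chelator stock until an intense purple colour developed, then added to the cells. Growth was compared with chelator alone, FeCl3 alone and DMSO alone. Cells were counted electronically and growth read 48 h after ligand addition as % of control ± SE.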

L1210 [13] = experiment: Antiproliferative activity of compound expressed as concentration that inhibits 50% of growth of L1210 leukemic cell suspension from 24 to 48 hr after compound addition.; type: functional, cell-based; conditions: Mus musculus; outline: as §1
V79 (Cricetulus griseus) = experiment: Tritiated thymidine uptake is estimated after incubation of 120 min with compound(50 uM) and the radiolabel
P388 [14] = experiment: Percent viability against P388 leukemic cells 48 hr after compound addition at 25 uM concentration; type: functional, Mus musculus; outline: as §2
L1210 [15] = experiment: Percent of control growth in L1210 cells by addition of 5 uM compound as iron(II) chelate (FeCl3); type: functional, Mus musculus; conditions: in the assay text read “iron(III) chelate” for “iron(II) chelate”; outline: as §4
L1210 [16] = experiment: Percent viability against L1210 leukemic cells 48 hr after compound addition at 35 uM concentration; type: functional, Mus musculus; outline: as §2
L1210 [17] = experiment: Percent viability against L1210 leukemic cells 48 hr after compound addition at 100 uM concentration; type: functional, Mus musculus; outline: as §2
P388 [18] = experiment: Percent viability against P388 leukemic cells 48 hr after compound addition at 100 uM concentration; type: functional, Mus musculus; outline: as §2
L1210 [19] = experiment: Percent of control growth in L1210 cells by addition of 25 uM of iron-free compound; type: functional, Mus musculus; outline: as §4
L1210 [20] = experiment: Percent of control growth in L1210 cells by addition of 25 uM compound as […] chelate (FeCl3); type: functional, Mus musculus; outline: as §4
L1210 [21] = experiment: Percent viability against L1210 leukemic cells at 25 uM; type: functional, Mus musculus
L1210 [22] = experiment: Antiproliferative activity, concentration that inhibits 50% of growth of L1210 leukemic cell suspension from 24 to 48 hr after compound addition.; type: functional, cell-based; conditions: Mus musculus; outline: as §1
P388 [23] = experiment: Percent viability against P388 leukemic cells 48 hr after compound addition at 100 uM concentration; ND= Not defined; type: functional, cell-based; conditions: Mus musculus; outline: as §2
P388 [24] = experiment: Antiproliferative activity of compound expressed as concentration that inhibits 50% of growth of P388 leukemic cell suspension from 24 to 48 hr after compound addition; ND= Not defined; type: functional, cell-based, Mus musculus; outline: as §1
L1210 [25] = experiment: Percent of control growth in L1210 cells by addition of 100 uM compound as […] chelate (FeCl3); type: functional, Mus musculus; outline: as §4
L1210 [26] = experiment: Percent of control growth in L1210 cells by addition of 100 uM of iron-free compound; type: functional, Mus musculus; outline: as §4

IC50 (P388 [1]) [µM]	solubility [5] [µM]	Ratio [8]	Ratio [11]	IC50 (L1210 [13]) [µM]	Compound	Viability (L1210 [3]) [%]	Viability (L1210 [4]) [%]	Viability (L1210 [6]) [%]	Viability (P388 [7]) [%]	Viability (L1210 [9]) [%]	Viability (L1210 [10]) [%]	Viability (L1210 [17]) [%]	Viability (P388 [18]) [%]	further results
17	75 (≈ 16.7 µg/mL)	0.03			O=C(O)C1CSC(c2ccccc2O)=N1 (centres undefined)	54	92	94	77	81	42			IC50 (L1210 [2]): 25 µM
1	15 (≈ 9.9 µg/mL)		0.96	3	O=C(NCCCCN(CCCCNC(=O)C1CSC(c2ccccc2O)=N1)Cc1ccccc1)C1CSC(c2ccccc2O)=N1 (centres undefined)			87		0				Control of growth (L1210 [12]): 22%; Control (V79 (Cricetulus griseus)): 48%; Viability (P388 [14]): 15%; Control of growth (L1210 [15]): 21%; Viability (L1210 [16]): 6%
32				85	NC(=O)NO [HYDROXYUREA]							97	96	
12	10 (≈ 6.12 µg/mL)	> 7		21	CC(=O)N(CCCCNC(=O)C1CSC(c2ccccc2O)=N1)CCCCNC(=O)C1CSC(c2ccccc2O)=N1 (centres undefined)	40		99		100	27	95	85	Control of growth (L1210 [19]): 29%; Control of growth (L1210 [20]): 68%; Viability (L1210 [21]): 92%
					CCOC(=N)c1ccccc1O							>99		IC50 (L1210 [22]): > 200 µM; Viability (P388 [23]): Not defined; IC50 (P388 [24]): Not defined
18	50 (≈ 11.9 µg/mL)		11.75	14	COC(=O)C1CSC(c2ccccc2O)=N1 (centres undefined)	46	87	99	85	36	42			Control of growth (L1210 [25]): 98%; Control of growth (L1210 [26]): 4%
